Results reported in ChEMBL document CHEMBL5523695, “Discovery of small molecule benzothiazole and indole derivatives tackling tau 2N4R and α-synuclein fibrils” (Bioorg Med Chem, 2024).
Active and inactive are the calls of the source. The calls are words filed in the database; no cut-off is given here.

Target: Alpha-synuclein (Homo sapiens) (UniProt P37840)
Experiment: Inhibition of recombinant alpha-Synuclein (unknown origin) aggregation assessed as reduction in fluorescence intensity by measuring residual activity at 100 uM measured every 20 mins for 40 to 70 hrs by Thioflavin T based fluorescence analysis relative to control
Conditions: time 40-70 hrs
In short: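 Recombinant α-syn (2 μM final) in 10 mM PBS pH 7.4 with 0.5 mM SDS and 300 mM NaCl. Compound at 100 μM final, ThT 20 μM, one borosilicate bead per well. Read at 37 °C every 20 min after 10 s shaking, ex 440/em 485 nm, for 40–70 h. Background was ThT plus 0.25 % DMSO without protein. Plateau fluorescence expressed as % of control, triplicates, mean ± SEM.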

| SMILES | Activity |
| --- | --- |
| O=C(Nc1ccc([N+](=O)[O-])cc1)Nc1ccc2cc[nH]c2c1 | 3.6% |
| O=C(Nc1ccc([N+](=O)[O-])cc1)Nc1ccc2[nH]ccc2c1 | 2.9% |
| COc1cccc2sc(NS(=O)(=O)c3ccc([N+](=O)[O-])cc3)nc12 | 9.5% |
| COc1cccc2sc(NS(=O)(=O)c3ccccc3I)nc12 | 5.8% |
| O=C(Nc1ccc([N+](=O)[O-])cc1)Nc1cccc2[nH]ccc12 | 4% |
| COc1cccc2sc(NC(=O)c3ccccc3[N+](=O)[O-])nc12 | 102% |
| COc1cccc2sc(NC(=O)Nc3ccccc3I)nc12 | 125% |
| COc1ccccc1S(=O)(=O)Nc1nc2c(OC)cccc2s1 | 79.3% |
| COc1cccc2sc(NC(=O)c3ccc(Cl)cc3)nc12 | 116% |
| COc1cccc2sc(NS(=O)(=O)c3ccc(C#N)cc3)nc12 | 46.1% |
| COc1cccc2sc(NC(=O)c3ccc(C(F)(F)F)cc3)nc12 | 116% |
| COc1cccc2sc(NS(=O)(=O)c3ccccc3F)nc12 | 64.9% |
| COc1cccc2sc(NS(=O)(=O)c3ccc(F)cc3F)nc12 | 87.9% |
| COc1cccc2sc(NC(=O)c3ccccc3I)nc12 | 137% |
| COc1cccc2sc(NS(=O)(=O)c3cccc(C(F)(F)F)c3)nc12 | 56% |
| O=[N+]([O-])c1ccc(S(=O)(=O)Nc2ccc3[nH]ccc3c2)cc1 | 97.6% |
| O=S(=O)(Nc1ccc2[nH]ccc2c1)c1ccccc1I | 59.7% |
| COc1cccc2sc(NC(=O)c3cccs3)nc12 | 86.6% |
| COc1cccc2sc(NC(=O)Nc3ccc(C#N)cc3)nc12 | > 200% |

Target: Alpha-synuclein (Homo sapiens) (UniProt P37840)
Experiment: Inhibition of recombinant alpha-Synuclein (unknown origin) aggregation assessed as reduction in fluorescence intensity measured every 20 mins for 40 to 70 hrs by Thioflavin T based fluorescence analysis
Conditions: dose 3.125-25 µM, time 40-70 hrs

| SMILES | inhibition |
| --- | --- |
| O=C(Nc1ccc([N+](=O)[O-])cc1)Nc1cccc2[nH]ccc12 | Dose-Dependent Effect |

Target: Alpha-synuclein (Homo sapiens) (UniProt P37840)
Experiment: Inhibition of recombinant alpha-Synuclein (unknown origin) aggregation assessed as reduction in oligomer formation at compound-protein ratio of 1:0.6 incubated for 10 mins in presence of 53W light exposure for 1 sec by PICUP assay
Conditions: not given
In short: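 α-Syn (60 μM) in 10 mM phosphate buffer was cross-linked with Ru(bpy)3 (300 μM) and ammonium persulfate (6 mM), compound at 50, 100 or 200 μM. Light from a 53 W incandescent bulb for 1 s. Laemmli/2-mercaptoethanol added, then 95 °C for 10 min. Samples run on 16 % SDS-PAGE with Coomassie stain; oligomer bands at 35–40 kDa assessed. Controls lacked light or Ru(bpy)3.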

| SMILES | inhibition |
| --- | --- |
| COc1cccc2sc(NS(=O)(=O)c3ccc([N+](=O)[O-])cc3)nc12 | inactive |
| COc1cccc2sc(NS(=O)(=O)c3ccccc3I)nc12 | inactive |
| O=C(Nc1ccc([N+](=O)[O-])cc1)Nc1cccc2[nH]ccc12 | Active |

Target: T1, Microtubule-associated protein tau (Homo sapiens, UniProt P10636)
Experiment: Inhibition of tau 2N4R (unknown origin) aggregation expressed in Escherichia coli Rosetta BL21 cells assessed as reduction in oligomer formation at 50 to 200 uM incubated for 10 mins in presence of 53W light exposure for 60 sec by PICUP assay
Conditions: dose 50-200 µM
In short: (§1)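 Tau 2N4R or 0N4R, expressed in-house from a pET30a construct in E. coli Rosetta BL21 and purified by heat step plus SP cation exchange, used at 10 μM in 10 mM phosphate buffer. Compound at 50, 100 and 200 μM. Ru(bpy)3 at 300 μM and APS at 6 mM, 60 s light exposure. Samples boiled at 95 °C for 10 min in reducing Laemmli buffer, then 16 % SDS-PAGE with Coomassie.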

T1 sequence (P10636 whole entry): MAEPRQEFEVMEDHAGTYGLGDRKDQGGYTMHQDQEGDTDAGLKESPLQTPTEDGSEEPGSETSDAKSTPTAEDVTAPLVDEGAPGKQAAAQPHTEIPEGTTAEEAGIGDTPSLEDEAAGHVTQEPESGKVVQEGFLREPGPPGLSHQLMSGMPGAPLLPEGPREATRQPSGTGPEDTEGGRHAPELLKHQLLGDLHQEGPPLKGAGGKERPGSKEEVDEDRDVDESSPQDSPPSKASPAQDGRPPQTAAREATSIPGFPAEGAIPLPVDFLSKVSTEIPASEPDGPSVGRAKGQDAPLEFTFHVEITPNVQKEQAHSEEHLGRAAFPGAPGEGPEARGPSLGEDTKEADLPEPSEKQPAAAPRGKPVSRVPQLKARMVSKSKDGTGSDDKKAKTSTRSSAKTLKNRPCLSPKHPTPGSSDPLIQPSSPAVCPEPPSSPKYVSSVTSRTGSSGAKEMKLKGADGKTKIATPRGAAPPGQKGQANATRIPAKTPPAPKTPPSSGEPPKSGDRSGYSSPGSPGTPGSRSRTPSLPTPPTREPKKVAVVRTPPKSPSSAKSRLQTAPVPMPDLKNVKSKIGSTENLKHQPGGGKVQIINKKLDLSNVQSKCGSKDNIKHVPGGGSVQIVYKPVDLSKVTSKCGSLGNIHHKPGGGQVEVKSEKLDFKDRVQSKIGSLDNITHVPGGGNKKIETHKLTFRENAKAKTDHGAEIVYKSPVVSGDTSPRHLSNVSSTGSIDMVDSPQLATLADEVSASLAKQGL

| SMILES | inhibition |
| --- | --- |
| O=C(Nc1ccc([N+](=O)[O-])cc1)Nc1ccc2cc[nH]c2c1 | inactive |
| O=C(Nc1ccc([N+](=O)[O-])cc1)Nc1ccc2[nH]ccc2c1 | inactive |
| O=C(Nc1ccc([N+](=O)[O-])cc1)Nc1cccc2[nH]ccc12 | inactive |

Target: T1, Microtubule-associated protein tau
Experiment: Inhibition of human tau 0N4R aggregation expressed in Escherichia coli Rosetta BL21 cells assessed as reduction in oligomer formation at 50 to 200 uM incubated for 10 mins in presence of 53W light exposure for 60 sec by PICUP assay
Conditions: dose 50-200 µM
In short: as §1

| SMILES | inhibition |
| --- | --- |
| O=C(Nc1ccc([N+](=O)[O-])cc1)Nc1ccc2cc[nH]c2c1 | inactive |
| O=C(Nc1ccc([N+](=O)[O-])cc1)Nc1ccc2[nH]ccc2c1 | inactive |
| O=C(Nc1ccc([N+](=O)[O-])cc1)Nc1cccc2[nH]ccc12 | inactive |

Target: Alpha-synuclein (Homo sapiens) (UniProt P37840)
Experiment: Inhibition of recombinant alpha-Synuclein (unknown origin) aggregation assessed as reduction in protein fibril formation at 100 uM measured after 68 hrs by TEM analysis
Conditions: not given
In short: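 α-Syn (2 μM) samples taken from the ThT kinetic runs after about 68 h at 37 °C, compound at 100 μM, vehicle 0.25 % DMSO. Applied to Formvar-carbon copper grids for 1 min, washed, and stained with 1 % uranyl acetate for 1 min. Imaged by TEM at 40k magnification, 100 kV.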

| SMILES | inhibition |
| --- | --- |
| O=C(Nc1ccc([N+](=O)[O-])cc1)Nc1ccc2cc[nH]c2c1 | Active |
| O=C(Nc1ccc([N+](=O)[O-])cc1)Nc1ccc2[nH]ccc2c1 | Active |
| O=C(Nc1ccc([N+](=O)[O-])cc1)Nc1cccc2[nH]ccc12 | Active |

Target: T1, Microtubule-associated protein tau
Experiment: Inhibition of unfolded tau 2N4R (unknown origin) aggregation expressed in Escherichia coli Rosetta BL21 cells assessed as reduction in protein fibril formation at 100 uM measured after 72 hrs by TEM analysis
Conditions: not given
In short: (§2)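 Recombinant tau 2N4R (6 μM) incubated with compound at 100 μM, or 0.25 % DMSO, in 10 mM PBS pH 7.4 for 72 h at 37 °C. Placed on Formvar-carbon copper grids for 1 min, rinsed, and negatively stained with 1 % uranyl acetate. TEM at 40k magnification, 100 kV.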

| SMILES | inhibition |
| --- | --- |
| O=C(Nc1ccc([N+](=O)[O-])cc1)Nc1ccc2cc[nH]c2c1 | Active |
| O=C(Nc1ccc([N+](=O)[O-])cc1)Nc1ccc2[nH]ccc2c1 | Active |
| O=C(Nc1ccc([N+](=O)[O-])cc1)Nc1cccc2[nH]ccc12 | Active |

Target: T1, Microtubule-associated protein tau
Experiment: Inhibition of unfolded tau 2N4R (unknown origin) aggregation expressed in Escherichia coli Rosetta BL21 cells assessed as reduction in formation of large dense accumulation of tau fibrils at 100 uM measured after 72 hrs by TEM analysis
Conditions: not given
In short: as §2

| SMILES | inhibition |
| --- | --- |
| O=C(Nc1ccc([N+](=O)[O-])cc1)Nc1ccc2cc[nH]c2c1 | Active |
| O=C(Nc1ccc([N+](=O)[O-])cc1)Nc1ccc2[nH]ccc2c1 | Active |
| O=C(Nc1ccc([N+](=O)[O-])cc1)Nc1cccc2[nH]ccc12 | Active |

Target: T1, Microtubule-associated protein tau
Experiment: Inhibition of unfolded tau 2N4R (unknown origin) aggregation expressed in Escherichia coli Rosetta BL21 cells assessed as reduction in short and fine needle like fibrils at 100 uM measured after 72 hrs by TEM analysis
Conditions: not given
In short: as §2

| SMILES | inhibition |
| --- | --- |
| O=C(Nc1ccc([N+](=O)[O-])cc1)Nc1ccc2cc[nH]c2c1 | Active |
| O=C(Nc1ccc([N+](=O)[O-])cc1)Nc1ccc2[nH]ccc2c1 | Active |
| O=C(Nc1ccc([N+](=O)[O-])cc1)Nc1cccc2[nH]ccc12 | Active |

Target: T1, Microtubule-associated protein tau
Experiment: Inhibition of unfolded tau 2N4R (unknown origin) aggregation expressed in Escherichia coli Rosetta BL21 cells assessed as appearance of rounded structures at 100 uM measured after 72 hrs by TEM analysis
Conditions: not given
In short: as §2

| SMILES | inhibition |
| --- | --- |
| O=C(Nc1ccc([N+](=O)[O-])cc1)Nc1ccc2cc[nH]c2c1 | Active |
| O=C(Nc1ccc([N+](=O)[O-])cc1)Nc1ccc2[nH]ccc2c1 | Active |
| O=C(Nc1ccc([N+](=O)[O-])cc1)Nc1cccc2[nH]ccc12 | Active |

Target: Alpha-synuclein (Homo sapiens) (UniProt P37840)
Experiment: (§3) Inhibition of alpha-syn inclusion formation in human M17D cells expressing doxycyclin-inducible alpha-syn-S3K::YFP inclusion-prone fusion protein assessed as reduction in inclusions treated with compound starting from 24 hrs post plating followed by doxycyclin addition at 48 hrs and measured 96 hrs post plating by Incucyte-based analysis
Assay type: cell-based
Conditions: time 72.0 hrs
In short: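 M17D-TR/αS-3K::YFP cells seeded at 30,000 per well and dosed 24 h post-plating at 1.25–40 μM (vehicle 0.1 % DMSO). Transgene induced at 48 h with dox at 1 μg/mL final. At 96 h, Incucyte analysis of punctate YFP inclusions, expressed as fold change vs DMSO. Two independent experiments, 6–12 wells total, mean ± SD, Dunnett's post-hoc test.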

| SMILES | inhibition |
| --- | --- |
| O=C(Nc1ccc([N+](=O)[O-])cc1)Nc1ccc2cc[nH]c2c1 | Dose-Dependent Effect |
| O=C(Nc1ccc([N+](=O)[O-])cc1)Nc1ccc2[nH]ccc2c1 | Active |
| O=C(Nc1ccc([N+](=O)[O-])cc1)Nc1cccc2[nH]ccc12 | Active |

Test system: not listed separately
Experiment: as §3, with “Cytotoxicity against” for “Inhibition of alpha-syn inclusion formation in”, “cell confluency at 5 to 40 uM” for “inclusions”
Assay type: toxicity
Conditions: 72 h, dose 5-40 µM
In short: (§4)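 Dox-inducible M17D-TR/αS-3K::YFP neuroblastoma cells seeded at 30,000 per well. Compound added 24 h after plating at 1.25–40 μM, with 0.1 % DMSO as vehicle. Dox at 1 μg/mL final was added at 48 h. At 96 h, Incucyte imaging gave confluence fold change vs vehicle. N = 2 independent experiments, 6–12 wells total. Mean ± SD, one-way ANOVA with Dunnett's test.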

| SMILES | Activity |
| --- | --- |
| O=C(Nc1ccc([N+](=O)[O-])cc1)Nc1ccc2cc[nH]c2c1 | Toxic |

Test system: not listed separately
Experiment: as §3, with “Cytotoxicity against” for “Inhibition of alpha-syn inclusion formation in”, “cell confluency at <20 uM” for “inclusions”
Assay type: toxicity
Conditions: 72 h
In short: as §4

| SMILES | Activity |
| --- | --- |
| O=C(Nc1ccc([N+](=O)[O-])cc1)Nc1ccc2[nH]ccc2c1 | Non-Toxic |
| O=C(Nc1ccc([N+](=O)[O-])cc1)Nc1cccc2[nH]ccc12 | Non-Toxic |

Test system: not listed separately
Experiment: as §3, with “Cytotoxicity against” for “Inhibition of alpha-syn inclusion formation in”, “cell confluency at 20 to 40 uM” for “inclusions”
Assay type: toxicity
Conditions: 72 h, dose 20-40 µM
In short: as §4

| SMILES | Activity |
| --- | --- |
| O=C(Nc1ccc([N+](=O)[O-])cc1)Nc1ccc2[nH]ccc2c1 | Toxic |
| O=C(Nc1ccc([N+](=O)[O-])cc1)Nc1cccc2[nH]ccc12 | Toxic |

Target: T1, Microtubule-associated protein tau
Experiment: Inhibition of arachidonic acid-induced full-length four-repeat tau 2N4R (unknown origin) aggregation measured upto 19 hrs by TEM analysis
Conditions: not given

| SMILES | IC50 |
| --- | --- |
| CCC(/C=C1\Sc2ccc(OC)cc2N1CCO)=C\c1sc2ccc(OC)cc2[n+]1CCO | 300 nM |

Target: Alpha-synuclein (Homo sapiens) (UniProt P37840)
Experiment: Inhibition of alpha-syn (unknown origin) aggregation assessed as reduction in fluorescence by Thioflavin-T based fluorescence analysis relative to control
Conditions: concentration not given here
In short: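 Recombinant α-syn monomer (2 μM final, diluted from a 280 μM stock in 20 mM Tris-HCl pH 7.4) in 10 mM PBS pH 7.4 with 0.5 mM SDS and 300 mM NaCl, one glass bead per well. Compound 100 μM final, ThT 20 μM, 0.25% DMSO. Ex/em 440/485 nm, read every 20 min at 37 °C with shaking, 40–70 h. Triplicates. Plateau fluorescence as % of control, background-corrected.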

| SMILES | inhibition |
| --- | --- |
| O=C(O[C@@H]1Cc2c(O)cc(O)cc2O[C@@H]1c1cc(O)c(O)c(O)c1)c1cc(O)c(O)c(O)c1 | 90% |
